The results in this text go back to paper PMC4339026 (Biopolymers, 2014).

Holding throughout (format): biochemical
One test addresses T1, ADAM10 (Homo sapiens, UniProt O14672).
T1 sequence (O14672 214-748): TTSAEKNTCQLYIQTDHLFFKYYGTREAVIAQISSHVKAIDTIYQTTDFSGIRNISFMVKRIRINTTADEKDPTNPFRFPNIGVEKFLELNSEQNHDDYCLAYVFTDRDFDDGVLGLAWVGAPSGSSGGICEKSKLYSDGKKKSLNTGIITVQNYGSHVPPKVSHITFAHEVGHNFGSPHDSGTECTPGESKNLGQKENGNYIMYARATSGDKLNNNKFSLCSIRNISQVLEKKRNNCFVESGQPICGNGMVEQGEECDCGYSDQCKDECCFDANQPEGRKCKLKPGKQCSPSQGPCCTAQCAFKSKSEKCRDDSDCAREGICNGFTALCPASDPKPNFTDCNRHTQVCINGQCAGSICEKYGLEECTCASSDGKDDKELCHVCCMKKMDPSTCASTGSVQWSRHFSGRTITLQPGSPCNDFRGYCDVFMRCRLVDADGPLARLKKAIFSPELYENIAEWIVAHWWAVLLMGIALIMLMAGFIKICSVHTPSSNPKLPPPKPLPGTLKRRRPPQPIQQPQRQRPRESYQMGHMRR
Nature of the test: Selectivity testing against zinc metalloproteases: ADAM10. Particulars: read-out: IC50 ADAM10; n = 3 Mean ± SD.

For another test, the target named is MMP-13 (Homo sapiens, UniProt P45452). Nature of the test: Selectivity testing against zinc metalloproteases: MMP-13. Particulars: read-out: IC50 MMP-13; n = 3 Mean ± SD.
In another test the target is T2, MMP-2 (Homo sapiens, UniProt P08253).
T2 sequence (P08253 110-660): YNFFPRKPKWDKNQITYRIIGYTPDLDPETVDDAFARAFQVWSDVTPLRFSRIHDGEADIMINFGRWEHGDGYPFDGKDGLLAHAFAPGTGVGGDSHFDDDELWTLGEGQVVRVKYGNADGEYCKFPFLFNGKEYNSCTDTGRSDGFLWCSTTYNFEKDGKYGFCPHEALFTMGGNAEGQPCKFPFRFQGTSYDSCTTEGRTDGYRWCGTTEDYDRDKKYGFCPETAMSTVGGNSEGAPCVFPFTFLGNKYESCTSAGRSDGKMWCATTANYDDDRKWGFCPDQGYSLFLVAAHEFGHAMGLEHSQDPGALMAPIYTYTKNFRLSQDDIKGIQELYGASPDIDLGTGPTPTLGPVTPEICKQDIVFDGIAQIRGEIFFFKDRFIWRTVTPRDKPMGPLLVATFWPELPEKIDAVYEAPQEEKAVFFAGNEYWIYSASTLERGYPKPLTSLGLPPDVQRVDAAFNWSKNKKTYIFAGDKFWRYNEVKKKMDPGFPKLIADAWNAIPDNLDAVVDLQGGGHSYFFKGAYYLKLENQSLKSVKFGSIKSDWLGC
As to the kind of experiment: Selectivity testing against zinc metalloproteases: MMP-2. The settings on record: read-out: IC50 MMP-2; n = 3 Mean ± SD.

The target in test [1] is T3, meprin β (Homo sapiens, UniProt Q16820).
T3 sequence (Q16820 62-614 limits assumed): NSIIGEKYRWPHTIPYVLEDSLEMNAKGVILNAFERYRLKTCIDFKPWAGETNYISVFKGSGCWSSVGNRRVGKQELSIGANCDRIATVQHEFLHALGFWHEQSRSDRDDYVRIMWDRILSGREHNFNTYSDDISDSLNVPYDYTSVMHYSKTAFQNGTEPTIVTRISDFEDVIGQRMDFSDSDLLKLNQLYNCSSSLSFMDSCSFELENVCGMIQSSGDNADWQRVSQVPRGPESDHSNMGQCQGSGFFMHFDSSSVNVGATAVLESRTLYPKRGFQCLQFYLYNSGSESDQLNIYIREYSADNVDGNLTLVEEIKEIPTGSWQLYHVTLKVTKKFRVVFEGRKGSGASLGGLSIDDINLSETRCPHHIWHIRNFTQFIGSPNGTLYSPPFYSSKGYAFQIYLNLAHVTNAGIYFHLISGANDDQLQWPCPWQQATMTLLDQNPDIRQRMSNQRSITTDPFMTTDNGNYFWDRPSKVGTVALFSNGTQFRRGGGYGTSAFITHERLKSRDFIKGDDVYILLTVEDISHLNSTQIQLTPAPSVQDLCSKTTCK
As to the kind of experiment: Meprin β HTS FRET assay, dose response. The settings on record: dose response experiment, data not shown. The method in brief:
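Trypsin-activated meprin β (trypsin removed on immobilized ovomucoid) in 50 mM Hepes, 0.01% Brij-35, pH 7.5, added as 2x (0.15 nM) solution. Pin-transferred inhibitor was preincubated 30 min at RT. 2x (20 μM) (MCA)-EDEDED-(K-ε-DNP) was then added, run 1 h at RT, and read at ex 324/em 393 nm. A 3-fold dilution series was run in quadruplicate, and % inhibition was fitted with a 4-parameter equation. DMSO final was 0.1% or 1.0%.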

The target in another test is MMP-9 (Homo sapiens, UniProt P14780). Nature of the test: Selectivity testing against zinc metalloproteases: MMP-9. Particulars: read-out: IC50 MMP-9; n = 3 Mean ± SD.
MMP-9, sequence (P14780 94-707, species assumed): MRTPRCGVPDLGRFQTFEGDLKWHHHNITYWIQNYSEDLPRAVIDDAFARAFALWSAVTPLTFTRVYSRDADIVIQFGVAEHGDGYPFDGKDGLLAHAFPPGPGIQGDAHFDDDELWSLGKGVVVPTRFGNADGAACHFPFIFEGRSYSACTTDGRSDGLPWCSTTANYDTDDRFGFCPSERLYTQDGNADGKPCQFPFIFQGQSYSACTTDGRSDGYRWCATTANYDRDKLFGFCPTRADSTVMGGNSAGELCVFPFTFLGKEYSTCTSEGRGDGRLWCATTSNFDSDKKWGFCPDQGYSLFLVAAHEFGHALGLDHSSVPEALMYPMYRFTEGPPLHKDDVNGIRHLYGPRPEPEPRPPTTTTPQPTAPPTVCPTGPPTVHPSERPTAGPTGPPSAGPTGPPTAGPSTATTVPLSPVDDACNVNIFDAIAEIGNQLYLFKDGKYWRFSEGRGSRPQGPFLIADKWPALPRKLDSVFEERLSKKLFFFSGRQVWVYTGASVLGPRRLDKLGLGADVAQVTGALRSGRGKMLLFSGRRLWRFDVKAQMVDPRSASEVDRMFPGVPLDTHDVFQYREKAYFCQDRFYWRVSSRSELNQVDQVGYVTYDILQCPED
Another test concerns the target T4, MMP-1 (Homo sapiens, UniProt P03956).
T4 sequence (P03956 100-469): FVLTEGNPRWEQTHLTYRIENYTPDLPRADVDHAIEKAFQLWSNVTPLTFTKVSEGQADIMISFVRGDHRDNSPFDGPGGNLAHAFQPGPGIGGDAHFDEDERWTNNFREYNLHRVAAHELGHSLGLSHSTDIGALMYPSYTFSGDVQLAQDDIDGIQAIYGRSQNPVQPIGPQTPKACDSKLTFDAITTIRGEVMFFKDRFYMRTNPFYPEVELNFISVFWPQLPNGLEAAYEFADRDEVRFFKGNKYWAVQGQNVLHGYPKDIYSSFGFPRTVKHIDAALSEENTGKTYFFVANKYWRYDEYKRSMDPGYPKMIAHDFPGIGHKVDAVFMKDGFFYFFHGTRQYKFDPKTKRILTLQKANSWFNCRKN
As to the kind of experiment: Selectivity testing against zinc metalloproteases: MMP-1. The settings on record: read-out: IC50 MMP-1; n = 3 Mean ± SD.

The next test has as its target ADAM17 (Homo sapiens, UniProt P78536). Nature of the test: Selectivity testing against zinc metalloproteases: ADAM17. The settings on record: read-out: IC50 ADAM17; n = 3 Mean ± SD.
The target of test [2] is T3, meprin β. As to the kind of experiment: Meprin β LOPAC pilot screen. Particulars: 18 μM.
Another test addresses T5, meprin α (Homo sapiens, UniProt Q16819).
T5 sequence (Q16819 66-653 limits assumed): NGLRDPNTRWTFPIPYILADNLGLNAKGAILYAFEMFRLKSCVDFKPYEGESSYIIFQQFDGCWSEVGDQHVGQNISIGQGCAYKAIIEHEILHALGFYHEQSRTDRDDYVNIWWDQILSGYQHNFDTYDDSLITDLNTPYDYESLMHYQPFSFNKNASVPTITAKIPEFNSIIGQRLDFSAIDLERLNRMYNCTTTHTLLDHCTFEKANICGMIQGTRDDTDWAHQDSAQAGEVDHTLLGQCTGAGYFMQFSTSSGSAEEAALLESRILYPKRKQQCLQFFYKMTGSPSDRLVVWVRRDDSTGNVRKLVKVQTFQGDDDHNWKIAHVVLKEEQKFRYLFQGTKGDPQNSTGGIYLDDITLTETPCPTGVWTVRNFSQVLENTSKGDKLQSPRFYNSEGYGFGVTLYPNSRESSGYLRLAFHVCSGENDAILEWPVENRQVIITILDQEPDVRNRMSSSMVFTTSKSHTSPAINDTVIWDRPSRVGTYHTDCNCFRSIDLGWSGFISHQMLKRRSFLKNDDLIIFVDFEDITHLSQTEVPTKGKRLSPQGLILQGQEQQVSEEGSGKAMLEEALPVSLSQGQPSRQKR
As to the kind of experiment: Meprin α HTS FRET assay, dose response. The settings on record: read-out: IC50 Meprin α; selectivity testing; n = 3 Mean ± SD. The method in brief: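 Recombinant human Strep-tagged meprin α was expressed in baculovirus-infected BTI-TN-5B1-4 cells, trypsin-activated, then freed of trypsin. It was used as a 2x solution at 2.6 nM in 50 mM Hepes, 0.01% Brij-35, pH 7.5. Test compound was pre-incubated 30 min at RT, then 2x (MCA)-YVADAPK-(K-ε-DNP) at 20 μM was added for 1 h at RT. Read at ex 324/em 393 nm. 3-fold dilutions in quadruplicate; 4-parameter fit; 0.1% or 1.0% DMSO.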

SMILES strings stand for the structures. Bounds are passed on as bounds.

ADAM17, sequence (P78536 215-824, species assumed): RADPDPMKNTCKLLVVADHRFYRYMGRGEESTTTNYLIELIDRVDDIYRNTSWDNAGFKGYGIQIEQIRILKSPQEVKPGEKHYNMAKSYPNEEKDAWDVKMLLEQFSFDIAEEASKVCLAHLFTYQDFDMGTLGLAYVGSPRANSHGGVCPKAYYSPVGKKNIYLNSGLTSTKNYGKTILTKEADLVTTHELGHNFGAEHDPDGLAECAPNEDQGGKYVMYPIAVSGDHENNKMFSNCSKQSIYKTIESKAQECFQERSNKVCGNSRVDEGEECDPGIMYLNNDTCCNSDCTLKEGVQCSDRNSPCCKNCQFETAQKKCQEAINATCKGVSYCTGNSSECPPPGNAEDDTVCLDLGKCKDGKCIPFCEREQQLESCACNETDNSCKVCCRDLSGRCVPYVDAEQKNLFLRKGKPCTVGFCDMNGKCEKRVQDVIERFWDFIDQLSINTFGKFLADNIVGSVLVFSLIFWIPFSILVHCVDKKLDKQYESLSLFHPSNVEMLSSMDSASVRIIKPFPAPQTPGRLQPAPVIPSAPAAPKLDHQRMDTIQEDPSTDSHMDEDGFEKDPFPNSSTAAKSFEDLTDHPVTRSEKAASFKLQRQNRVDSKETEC

As usually defined, the IC50 is the midpoint of a concentration-inhibition curve. `N.N.[Cl][Pt][Cl]` [Cisplatin, cisplatin]: the IC50 is 4.2 ± 0.2 µM on ADAM10; more than 100 µM on MMP-13; 5.1 ± 0.6 µM on MMP-2; 13.9 ± 2.1 µM at MMP-9; 5.1 ± 0.5 µM on MMP-1; 5.1 ± 0.4 µM at ADAM17. In addition, the IC50 at meprin α is more than 100 µM. The “meprin β dose response behaviour” value on meprin β [1] is listed as “dose dependent negative inhibition”. Further, on meprin β [2], the “% inhibition meprin β in pilot screen” value is given as “negative inhibition values”. Further, the “meprin β LOPAC pilot screen outcome” value at meprin β [2] (hit cutoff 25% inhibition) was “selective hits”.
